Converted amounts (≈) assume the structure as drawn.
Tests used:
[1] = Antioxidant activity assessed as inhibition of 2,2'-azobis(2-amidinopropane)dihydrochloride-induced lipid peroxidation at 3.125 ug/ml by ferric thiocyanate system relative to control; assay type: functional
Summary of the method: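 Linoleic acid emulsified in Tween, peroxidation induced by AAPH; oxidation followed by ferric thiocyanate method.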

[2] = test system: Radical scavenging activity; experiment: Antioxidant activity assessed as DPPH free radical scavenging activity relative to control; assay type: functional
Summary of the method: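 Test samples in EtOH mixed with 100 µM ethanolic DPPH, incubated 30 min at 37 °C; absorbance read at 515 nm. Percent inhibition calculated against ethanol-treated control; IC50 taken as concentration scavenging 50% of DPPH radicals.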

[3] = Antioxidant activity assessed as superoxide anion scavenging activity by xanthine oxidase oxidation system relative to control; assay type: functional
Summary of the method: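 Superoxide produced by xanthine oxidase (1.4 × 10-8 units) with 0.1 mM xanthine in 40 mM sodium carbonate buffer pH 10.2 containing 0.1 mM EDTA, 50 µg/mL BSA and […]; 20 min at 25 °C, stopped with CuCl2. Formazan read at 560 nm; IC50 as concentration scavenging 50% of superoxide.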

[4] = molecular target: Human immunodeficiency virus type 1 integrase (Human immunodeficiency virus 1, UniProt Q7ZJM1); experiment: Inhibition of HIV1 recombinant integrase expressed in Escherichia coli
Human immunodeficiency virus type 1 integrase, sequence (Q7ZJM1 whole entry): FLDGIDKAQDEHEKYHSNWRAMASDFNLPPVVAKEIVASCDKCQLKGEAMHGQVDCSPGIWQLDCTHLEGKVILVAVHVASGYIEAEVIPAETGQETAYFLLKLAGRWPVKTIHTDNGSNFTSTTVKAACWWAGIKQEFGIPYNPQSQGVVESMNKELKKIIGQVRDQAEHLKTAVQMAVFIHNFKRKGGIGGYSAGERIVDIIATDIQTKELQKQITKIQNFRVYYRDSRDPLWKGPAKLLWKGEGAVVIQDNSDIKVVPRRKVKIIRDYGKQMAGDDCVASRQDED

Compound: O=C(O)c1ccc(O)c(O)c1 [PROTOCATECHUIC ACID]
- inhibition [1]: 38.1%
- IC50 [2]: 6.9 µg/mL (≈ 44.8 µM)
- IC50 [3]: 13 µg/mL (≈ 84.3 µM)

Compound: O=c1c(O)c(-c2ccc(O)c(O)c2)oc2cc(O)cc(O)c12 [QUERCETIN]
- inhibition [1]: 54.2%
- IC50 [2]: 5.9 µg/mL (≈ 19.5 µM)
- IC50 [3]: > 50 µg/mL

Compound: COC(=O)[C@]1(O)C[C@@H](O)[C@@H](OC(=O)/C=C/c2cc(OC)c(O)c(OC)c2)[C@H](OC(=O)/C=C/c2ccc(O)c(O)c2)C1
- IC50 [4]: 33.8 µM
- inhibition [1]: 56%
- IC50 [2]: 8.3 µg/mL (≈ 14.4 µM)
- IC50 [3]: 1.8 µg/mL (≈ 3.13 µM)

Compound: O=C(O)/C=C/c1ccc(O)c(O)c1 [CAFFEIC ACID]
- inhibition [1]: 54.1%
- IC50 [2]: 3.2 µg/mL (≈ 17.8 µM)
- IC50 [3]: 0.5 µg/mL (≈ 2.78 µM)

Compound: VITAMIN E [listing 1 of 2 here]
- IC50 [2]: 9.4 µg/mL
- IC50 [3]: > 50 µg/mL

Compound: COC(=O)C1=CO[C@@H](O[C@@H]2O[C@H](CO)[C@@H](O)[C@H](O)[C@H]2O)[C@@H]2C(CO)=CC[C@H]12 [GENIPOSIDE]
- IC50 [4]: > 257 µM
- inhibition [1]: 2%
- IC50 [2]: > 50 µg/mL
- IC50 [3]: > 50 µg/mL

Compound: O=C(/C=C/c1ccc(O)c(O)c1)O[C@H]1[C@H](O)C[C@](O)(C(=O)O)C[C@H]1OC(=O)/C=C/c1ccc(O)c(O)c1
- IC50 [4]: 10.5 µM
- inhibition [1]: 51.7%
- IC50 [2]: 5.9 µg/mL (≈ 11.4 µM)
- IC50 [3]: 3.3 µg/mL (≈ 6.39 µM)

Compound: CCOC(=O)[C@]1(O)C[C@@H](O)[C@@H](OC(=O)/C=C/c2cc(OC)c(O)c(OC)c2)[C@H](OC(=O)/C=C/c2ccc(O)c(O)c2)C1
- IC50 [4]: 73.9 µM
- inhibition [1]: 54.9%
- IC50 [2]: 6.1 µg/mL (≈ 10.4 µM)
- IC50 [3]: 2 µg/mL (≈ 3.4 µM)

Compound: O=C1O[C@H]([C@@H](O)CO)C(O)=C1O [ASCORBIC ACID]
- inhibition [1]: 44.1%
- IC50 [2]: 5.5 µg/mL (≈ 31.2 µM)
- IC50 [3]: > 50 µg/mL

Compound: COc1cc(C(=O)O)ccc1O[C@@H]1O[C@H](COC(=O)/C=C/c2cc(OC)c(O)c(OC)c2)[C@@H](O)[C@H](O)[C@H]1O
- IC50 [4]: > 186 µM
- inhibition [1]: 38.4%
- IC50 [2]: 22.7 µg/mL (≈ 42.3 µM)
- IC50 [3]: 46.3 µg/mL (≈ 86.3 µM)

Compound: COC(=O)[C@@]1(O)C[C@@H](OC(=O)/C=C/c2ccc(O)c(O)c2)[C@H](O)[C@H](OC(=O)/C=C/c2cc(OC)c(O)c(OC)c2)C1
- IC50 [4]: 41.1 µM
- inhibition [1]: 54.7%
- IC50 [2]: 8.5 µg/mL (≈ 14.8 µM)
- IC50 [3]: 2.2 µg/mL (≈ 3.83 µM)

Compound: O=C(O)C1=CO[C@@H](O[C@@H]2O[C@H](CO)[C@@H](O)[C@H](O)[C@H]2O)[C@@H]2C(CO)=CC[C@H]12 [GENIPOSIDIC ACID]
- IC50 [4]: > 267 µM
- inhibition [1]: 4.8%
- IC50 [2]: > 50 µg/mL
- IC50 [3]: > 50 µg/mL

Compound: O=c1c(O[C@@H]2O[C@H](CO)[C@@H](O)[C@H](O)[C@H]2O)c(-c2ccc(O)c(O)c2)oc2cc(O)cc(O)c12 [ISOQUERCETIN]
- inhibition [1]: 49.9%
- IC50 [2]: 16.6 µg/mL (≈ 35.7 µM)
- IC50 [3]: 3.4 µg/mL (≈ 7.32 µM)

Compound: VITAMIN E [listing 2 of 2 here]
- inhibition [1]: 61.2%

Compound: CCOC(=O)[C@@]1(O)C[C@@H](OC(=O)/C=C/c2ccc(O)c(O)c2)[C@H](O)[C@H](OC(=O)/C=C/c2cc(OC)c(O)c(OC)c2)C1
- IC50 [4]: 80.5 µM
- inhibition [1]: 53.8%
- IC50 [2]: 9.5 µg/mL (≈ 16.1 µM)
- IC50 [3]: 2.7 µg/mL (≈ 4.59 µM)

Compound: CCOC(=O)[C@]1(O)C[C@@H](O)[C@@H](O)[C@H](OC(=O)/C=C/c2ccc(O)c(O)c2)C1 [ETHYL CHLOROGENATE]
- IC50 [4]: 116 µM
- inhibition [1]: 51.1%
- IC50 [2]: 7.1 µg/mL (≈ 18.6 µM)
- IC50 [3]: 1 µg/mL (≈ 2.62 µM)

Compound: Oc1ccc(/C=C/c2cc(O)cc(O)c2)cc1 [RESVERATROL]
- inhibition [1]: 39.1%
- IC50 [2]: 17.1 µg/mL (≈ 74.9 µM)
- IC50 [3]: 37.9 µg/mL (≈ 166 µM)

Compound: O=C(/C=C/c1ccc(O)c(O)c1)O[C@@H]1C[C@](O)(C(=O)O)C[C@@H](OC(=O)/C=C/c2ccc(O)c(O)c2)[C@H]1O
- IC50 [4]: 11.4 µM
- inhibition [1]: 51.5%
- IC50 [2]: 5.6 µg/mL (≈ 10.8 µM)
- IC50 [3]: 2.9 µg/mL (≈ 5.62 µM)
